Format in all cases: functional, cell-based
Experiment [1] deals with HT-29. Description: Cytotoxicity against human HT-29 cells assessed as cell viability after 48 hrs by MTT assay. To be noted: HT-29, 48 h. A digest of the protocol: (§1)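 HT-29 colon and ES-2 ovarian cells were grown in McCoy's 5A with 10% FCS and 1% Pen-Strep, and MT-3 breast cells in RPMI. Cells were seeded at 1 × 10⁴ per well 24 h before dosing. Free drug was given in DMSO/water (final DMSO max 0.5%). Liposomes were diluted in PBS, with lipid content set by phosphorus analysis. Exposure lasted 24 h, then cells were washed and kept 48 h in complete medium.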

The subject of experiment [2] is HT-29. Description: Cytotoxicity against human HT-29 cells assessed as cell viability after 48 hrs by MTT assay in presence of Agkistrodon piscivorus secreted PLA2. To be noted: HT-29, 48 h. A digest of the protocol:
(§2)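 These lines follow the same protocol: HT-29 and ES-2 cells in McCoy's 5A with 10% FCS and 1% Pen-Strep, MT-3 cells in RPMI, seeded at 1 × 10⁴ per well 24 h ahead. Liposomal prodrugs in PBS were given with Agkistrodon piscivorus piscivorus venom sPLA₂ at 5 nM final. Exposure lasted 24 h, then cells were washed and given 48 h recovery in complete medium.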
(Formazan colour is commonly taken as a measure of viable cells.)

The nature of experiment [3]: Cytotoxicity against human MT3 cells assessed as cell viability after 48 hrs by MTT assay. Particulars: MT-3, 48 h. A digest of the protocol:
as §1

A short description of experiment [4]: Cytotoxicity against human MT3 cells assessed as cell viability after 48 hrs by MTT assay in presence of Agkistrodon piscivorus secreted PLA2. To be noted: MT-3, 48 h. A digest of the protocol: as §2
Experiment [5] in a line: Cytotoxicity against human ES2 cells assessed as cell viability after 48 hrs by MTT assay. To be noted: ES-2, 48 h. A digest of the protocol:
as §1

Experiment [6] in a line: Cytotoxicity against human ES2 cells assessed as cell viability after 48 hrs by MTT assay in presence of Agkistrodon piscivorus secreted PLA2. To be noted: ES-2, 48 h. A digest of the protocol:
as §2

Each structure is given as a SMILES string.

`CCCCCCCCCCCCCCCCCCOC[C@H](COP(=O)(O)OC[C@@H](O)CO)OC(=O)CCCc1ccc(N(CCCl)CCCl)cc1`: the IC50 (usually the midpoint of a concentration-inhibition curve) in the experiment on HT-29 [1] is above 200 µM; with HT-29 [2] it was 10 µM; in experiment [3] it was above 200 µM; in experiment [4], 36 µM; in experiment [5], 97 µM; in experiment [6], 8 µM.

Regarding `CCCCCCCCCCCCCCCCCCOC[C@H](COP(=O)([O-])OCC[N+](C)(C)C)OC(=O)CCCc1ccc(N(CCCl)CCCl)cc1`, the IC50 in the experiment on HT-29 [1] is above 200 µM; in the experiment on HT-29 [2], 32 µM; in experiment [3] it was above 200 µM; in experiment [4] it was 36 µM.

Consider `O=C(O)CCCc1ccc(N(CCCl)CCCl)cc1` [CHLORAMBUCIL], for which the IC50 in the experiment with HT-29 [1] was found to be 70 µM; in experiment [3] it was 95 µM; in experiment [5], 34 µM.

`CCCCCCCCCCCCCCCCCCOC[C@@H](O)COP(=O)([O-])OCC[N+](C)(C)C`: the IC50 in the experiment with HT-29 [1] came to 18 µM; in experiment [3], 35 µM; in experiment [5] it was 30 µM.

Values taken from ChEMBL document CHEMBL1138516, “Synthesis and biophysical characterization of chlorambucil anticancer ether lipid prodrugs” (J Med Chem, 2009).
